# Legend:
# [1] = system: A549-T12; assay: Cell growth inhibition, drug-resistant cell line study; assay type: cell-based, human; conditions: for IC50: Homo sapiens; for resistance ratio: IC50 A549-T12 / IC50 A549
# In short: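 Cells seeded at 8 × 10^3 per well and preincubated 18 h at 37 °C in humidified 5% CO2. Medium then replaced with fresh medium holding test compound at several concentrations (10 mM DMSO stocks; final DMSO ≤0.25%) for 72 h at 37 °C. Viability by MTT. […] Parental A549 grown in DMEM with 10% FBS.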
# [2] = system: A549; assay: In vitro cell growth inhibition; assay type: cell-based; conditions: Homo sapiens
# [3] = system: panel of seven human cancer cell lines; assay: Antiproliferative activity across the panel of seven human cancer cell lines; assay type: cell-based; conditions: read-out: IC50 values across the cell line panel
# In short: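 Jurkat, SEM and HL-60 cells were grown in RPMI-1640; MCF-7, A549, HeLa and HT-29 cells in DMEM; both with 10% FBS plus penicillin/streptomycin. 8 × 10^3 cells/well were held 18 h at 37 °C, 5% CO2, then given fresh medium with graded compound (DMSO ≤0.25%) for 72 h. Viability was read by MTT. […] Mean ± SE, ≥3 independent experiments.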
# [4] = system: Jurkat, HT-29, and HeLa cells; assay: Cell cycle analysis by flow cytometry; assay type: cell-based, human; conditions: for lowest concentration giving a rise in G2/M cells: 24 h treatment
# In short: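 Cells were treated for 24 h with graded compound concentrations (HeLa: 5 × 10^5 exponentially growing cells). They were collected, fixed in ice-cold 70% ethanol, and treated with lysis buffer containing RNase A and 0.1% Triton X-100. After PI staining, DNA content was read by flow cytometry. Cell-cycle phase percentages came from DNA histogram analysis.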
# [5] = system: HeLa cells; assay: Annexin-V/PI apoptosis assay; assay type: cell-based, human; conditions: 24 or 48 h, concentration- and time-dependent
# [6] = Cytotoxicity for PHA-stimulated peripheral blood lymphocytes; assay type: cell-based; conditions: human, PHA-stimulated (proliferating) peripheral blood lymphocytes
# In short: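 PBLs from healthy donors were isolated on a Lymphoprep gradient, washed, and rested overnight at 1.0 × 10^6 cells/mL in RPMI-1640 with 10% FBS. Nonadherent cells were reseeded at 5 × 10^5 cells/mL in growth medium containing 2.5 μg/mL PHA. Graded compound was added and viability read by MTT after 72 h. IC50 is given as mean ± SEM of three separate experiments.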
# [7] = system: HeLa cells; assay: Mitochondrial membrane potential; assay type: cell-based, human; conditions: JC-1, 24 or 48 h
# In short: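 HeLa cells exposed to the test compound at the stated concentrations for 24 or 48 h, with DMSO at no more than 0.25%, then stained with the lipophilic cationic dye JC-1 to monitor mitochondrial membrane potential. Values are the mean ± SEM of three independent experiments.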
# [8] = system: HeLa cells; assay: Western blot analysis of cell cycle and apoptosis proteins; assay type: cell-based, human
# In short: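 HeLa cells were treated for 24 or 48 h. They were washed twice in ice-cold PBS and lysed on ice for 30 min, and the lysates were cleared at 15000g, 4 °C, 10 min. Protein was measured by BCA, and 20 μg per lane was run on 7.5–15% SDS–PAGE, then blotted to PVDF and blocked overnight at 4 °C. Membranes were probed 2 h at room temperature for cyclin B, p-cdc2 Tyr15, PARP and Xiap, with peroxidase secondary for 60 min and ECL detection. They were stripped and reprobed for β-actin.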
# [9] = system: HeLa cells; assay: ROS production; assay type: cell-based, human; conditions: HE or H2-DCFDA, 24 or 48 h
# In short: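 After 24 or 48 h exposure to the test compound (DMSO at most 0.25%), cells were stained with hydroethidine (HE) or H2-DCFDA and ROS were read by flow cytometry. Results are the mean ± SEM from three independent experiments.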
# [10] = system: BNL 1ME A.7R.1 allografts; assay: Syngeneic hepatocellular carcinoma allograft model; assay type: in vivo, Balb/c mice; conditions: 5 mg/kg ip daily for seven days
# In short: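 Male Balb/c mice, 8 weeks old, received 10^7 syngeneic hepatocarcinoma cells in 200 μL sterile PBS subcutaneously in the dorsal region. At ~100 mm3, fifteen mice were randomised into three groups of five. Groups got vehicle (0.9% NaCl, 5% PEG 400, 0.5% Tween 80), test compound, or reference, each at 5 mg/kg ip daily for 7 days. Body weight was tracked as mean ± SEM; two-sided Student's t test.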
# [11] = Cytotoxicity for resting peripheral blood lymphocytes; assay type: cell-based; conditions: human
# In short: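 Donor PBLs were separated on a Lymphoprep gradient, washed, and kept overnight in RPMI-1640 with 10% FBS. Nonadherent cells were resuspended at 5 × 10^5 cells/mL without PHA (resting) and exposed to graded compound for 72 h. Viability was read by MTT. IC50 is given as mean ± SEM from three separate experiments.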
Compound,IC50 [1],resistance ratio [1],IC50 [2],IC50 [3],"cells arrested in G2/M ([4]; 24 h, at higher concentrations)",lowest concentration giving a rise in G2/M cells [4],annexin-V-positive cells vs control [5],IC50 at 72 h [6],proportion of cells with depolarized mitochondria [7],"cyclin B expression ([8]; 10 or 100 nM, 24 or 48 h)","expression of phosphorylated cdc2 (Tyr15) ([8]; 10 or 100 nM, 24 or 48 h)",concentration at which PARP cleavage was detectable ([8]; 24 h),"Xiap expression ([8]; 24 h, even at 10 nM)","caspase activation ([8]; Western blot, HeLa)",ROS production vs control cells [9],body weight change during treatment [10],IC50 at 72 h [11]
"COC(=O)c1sc2ncccc2c1Nc1cc(OC)c(OC)c(OC)c1 [4l, Methyl 3-[(3,4,5-Trimethoxyphenyl)amino]thieno[2,3-b]pyridine-2-carboxylate]",0.0126 ± 0.0029 µM,1.5,0.0085 ± 0.0019 µM,–,–,–,–,–,–,–,–,–,–,–,–,–,–
"CCOC(=O)c1sc2ncccc2c1Nc1cc(OC)c(OC)c(OC)c1 [4m, Ethyl 3-[(3,4,5-Trimethoxyphenyl)amino]thieno[2,3-b]pyridine-2-carboxylate]",0.0195 ± 0.0023 µM,1.2,0.0162 ± 0.0044 µM,–,–,–,–,–,–,–,–,–,–,–,–,–,–
"COC(=O)c1sc2cc(OC)ccc2c1Nc1cc(OC)c(OC)c(OC)c1 [4i, Methyl 6-Methoxy-3-[(3,4,5-trimethoxyphenyl)amino]-1-benzo-[b]thiophene-2-carboxylate]",–,–,–,0.00028 to 0.01 µM,more than 80%,20 nM,accumulation of annexin-V-positive cells,2.8 ± 1.2 µM,time- and concentration-dependent increase,no significant variations,dramatic decrease,10 nM,almost eliminated,induced proteolytic cleavage of caspase-9 and caspase-3,induced the production of significant amounts of ROS,only a small decrease in body weight,> 10 µM
"COC(=O)c1sc2nc(C)ccc2c1Nc1cc(OC)c(OC)c(OC)c1 [4n, Methyl 6-Methyl-3-[(3,4,5-trimethoxyphenyl)amino]thieno[2,3-b]pyridine-2-carboxylate]",–,–,–,–,–,20 nM,accumulation of annexin-V-positive cells,–,time- and concentration-dependent increase,–,–,–,–,–,induced the production of significant amounts of ROS,–,> 10 µM

# From paper PMC3646584 (Journal of medicinal chemistry, 2013)
